CSN deneddyl inh = blocks human CSN-mediated cullin deneddylation. Purified CSN, SCF-Nedd8-OG deneddylation, fluorescence polarization. inhibition, % at 12.5 µM. AID 651999. 0.38% of 360,000 active;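 active = pattern-corrected inhibition above about 35%, with an unprinted fluorescence ratio check between 0.5 and 1.5, limit read from the data, passing the limit was not always enough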
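Assay system: HEK293T-derived human Csn5 enzyme; quantity: 0.24 nM enzyme; medium: Tris/NaCl/DTT buffer, pH 7.5; also added: substrate SCFSkp2-Nedd8OG, 10 nM; doses: 12.5 µM compound; schedule: 90 min reaction at room temperature; signal: FP; read-out: % inhibition of substrate cleavage by Csn5; benchmarks: substrate-only high control, full reaction low control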
Rpn11 inh = inhibitors of human proteasome Rpn11; inhibition, % at 20 µM; human 26S proteasome, Ub4-pepOG fluorescence polarization; 20S core pre-blocked with epoxomicin; O00487; 0.59% of 360,000 active;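 active = inhibition at 20 µM, scaled to each plate's controls, above about 33%, limit read from the data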
Target sequence (O00487 whole entry, looked up): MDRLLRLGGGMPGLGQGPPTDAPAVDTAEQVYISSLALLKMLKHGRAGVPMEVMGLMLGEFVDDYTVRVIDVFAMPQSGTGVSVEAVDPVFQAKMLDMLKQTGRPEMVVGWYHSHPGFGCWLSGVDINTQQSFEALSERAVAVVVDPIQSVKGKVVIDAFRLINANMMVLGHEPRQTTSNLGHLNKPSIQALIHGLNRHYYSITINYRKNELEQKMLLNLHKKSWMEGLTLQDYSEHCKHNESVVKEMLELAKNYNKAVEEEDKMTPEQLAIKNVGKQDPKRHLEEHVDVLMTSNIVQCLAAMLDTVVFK
TPT1 inh = blocks Candida albicans tRNA 2'-phosphotransferase; recombinant caTPT1, FP RNA substrate dephosphorylation; inhibition, % at 5 µM; 0.81% of 300,000 active; AID 1962;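 active = inhibition above the mean of all tested compounds plus 3 SD, set per screening campaign, cut at about 24% in these data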
SENP1 FRET inh = inhibitors of human SENP1 SUMO protease catalytic domain. recombinant SENP1 catalytic domain, CyPet-SUMO1-YPet FRET cleavage. Q9P0U3. inhibition, % at 10 µM. AID 624204. 0.21% of 360,000 active;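 active = inhibition at least 30% at 10 µM, raw YFP signal under a set limit, fluorescence ratio 0.5 to 1.5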
Target sequence (Q9P0U3 419-644 limits assumed): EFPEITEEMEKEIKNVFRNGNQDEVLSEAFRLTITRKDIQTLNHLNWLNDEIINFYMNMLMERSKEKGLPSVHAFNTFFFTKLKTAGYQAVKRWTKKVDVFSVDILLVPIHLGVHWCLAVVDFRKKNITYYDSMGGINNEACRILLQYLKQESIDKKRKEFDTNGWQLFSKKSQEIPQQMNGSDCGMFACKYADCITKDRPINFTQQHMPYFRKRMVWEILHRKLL
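Assay system – human recombinant His6-tagged SENP1 catalytic domain enzyme · Input – SENP1 enzyme, 20 pM final · Buffer or medium – Tris pH 8 buffer plus EDTA, NaCl, BME, BSA, NP40, catalase · Schedule – 50 min reaction at room temperature · Technique – FRET read of cyan and yellow fluorescence · Control set – no-enzyme wells low, DMSO-plus-enzyme wells high control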
HNF4A DNA FP = change in binding of human HNF4 alpha to DNA | P41235 | HNF4a-FITC DNA binding, fluorescence polarization, 1 h | activity change, % at 10 µM | 0.3% of 360,000 active | AID 1224865; in the data active = activity change above about 30%, passing the limit was not always enough
TPT1 inh confirm = confirmation of Candida albicans TPT1 inhibitors. recombinant caTPT1, fluorescence polarization, RNase T1 coupled. inhibition, % at 5 µM. 74% of 2,400 active. shares compounds with TPT1 inh;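 active = inhibition above the primary screen limit, the mean inhibition of all tested compounds plus 3 SD, cut at about 25% in these data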
RNase T1 inh = RNase T1 inhibition in TPT1 counter-screen; inhibition, % at 5 µM; 83% of 2,400 active; AID 2153; RNase T1 cleavage, fluorescence polarization, 1536-well; shares compounds with TPT1 inh;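 active = inhibition above the solvent-only control well mean plus 3 SD, limit set per screening run, cut at about 23% in these data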;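 note: inhibitors block cleavage so intact labeled substrate keeps polarization high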
Target sequence (P00651 whole entry, looked up): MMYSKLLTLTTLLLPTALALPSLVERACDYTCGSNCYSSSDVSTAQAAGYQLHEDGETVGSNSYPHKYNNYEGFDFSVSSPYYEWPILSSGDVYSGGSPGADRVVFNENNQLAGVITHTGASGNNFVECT
Hits are given with their value; - = inactive; . = not tested or not shown. Shown are actives, neighbours in structure and some others; about 1.6% of the full set was active somewhere.

SMILES	CSN deneddyl inh	Rpn11 inh	TPT1 inh	SENP1 FRET inh	HNF4A DNA FP	TPT1 inh confirm	RNase T1 inh
CCC(Oc1ccccc1)C(=O)Nc1ccc(-c2nnc(-c3ccco3)o2)cc1 (centres undefined)	-	-	71	-	-	-	-
NC(=O)C1CCN(C(=O)CNC(=O)c2ccc(F)cc2)CC1	-	-	.	-	-	.	.
N#Cc1c(N)n(CCNC(=O)c2ccc(Cl)cc2)c2nc3ccccc3nc12	-	-	26.5	-	-	-	29.9
O=C(COc1ccc(F)cc1Br)Nc1ccccc1N1CCCC1	-	-	.	-	-	.	.
O=C(O)C(=O)/C(=C\c1cccc2ccccc12)c1ccc2ccccc2n1	-	.	49	-	-	89	102
CCN(CC)c1ccc(/C=C(/C#N)c2nc3ccccc3[nH]2)c(OC(C)C)c1	-	.	163	-	-	163	149
CC(=O)Nc1ccc(/C=C2\Sc3ccccc3C2=O)cc1	-	-	35	-	-	41	46
O=C(c1ccco1)N1CCN(C(=O)c2cccc3c2C(=O)N(C2CCCCC2)C3)CC1	-	-	27	-	-	-	26
CC1CCc2nc3ccc(S(=O)(=O)N4CCC(C(=O)NC(C)c5ccccc5)CC4)cc3c(C(=O)O)c2C1 (centres undefined)	-	-	-	-	-	.	.
COc1cc2c(cc1OC)-c1cc(OCCN3CCOCC3)nc(=O)n1CC2	-	-	25	-	-	32	44
CC1(C(=O)Nc2ccc3c(c2)OCO3)CCN1C(=O)C1CCCCC1 (centres undefined)	-	-	.	-	-	.	.
Cc1ccc(N=Cc2cc(Br)cc(Cl)c2O)cc1	-	-	-	-	-	.	.
C=CCc1cc(/C=C2/NC(=O)NC2=O)cc(OCC)c1O	-	-	-	-	-	.	.
COCCNc1nc(NCc2cccc(OC)c2)c2sc(-c3ccccc3)cc2n1	-	-	.	-	-	.	.
CCN(CC)C(=O)c1ccc(Oc2ccc([N+](=O)[O-])cc2Cl)cc1	-	-	44.0	-	-	-	-
CCN(CC)c1cccc(OCC(=O)N(C)CCC#N)c1	-	.	43.1	-	-	41.3	51.0
CCO/C=C1/C(=O)N(C)C(=O)c2cc(OC)ccc21	-	-	38.6	-	-	54.9	66.2
C/C(=N/NC(=O)c1cc(-c2cccc([N+](=O)[O-])c2)n[nH]1)c1cccc(O)c1	-	-	-	-	-	.	.
COC(=O)c1ccc(CN2[C@H](C(=O)OC)C[C@@]3(O)[C@@H](O)[C@@H](O)[C@@H](O)C[C@@H]23)cc1	-	-	-	-	-	.	.
Cc1ccc(NC(=O)C2CCCN2C(=O)OC(C)(C)C)cc1C (centres undefined)	-	-	-	-	-	.	.
N#C/C(=C\C=C\c1ccccc1)c1nc(-c2ccc3c(c2)OCO3)cs1	-	-	37.4	-	-	35.6	46.6
Cc1ccc(S(=O)(=O)C[C@@H]2OC[C@H](C(C)C)N2S(=O)(=O)c2ccc(C)cc2)cc1	-	.	.	-	-	.	.
Cc1cc(C)n(CC(O)Cn2c(C)c(C)c3ccccc32)n1 (centres undefined)	-	44.4	46.4	-	-	-	-
COc1cc(/C=C2/C(=O)NN(c3cccc(C)c3)C2=O)cc([N+](=O)[O-])c1O	-	-	-	-	-	.	.
O=C(/C=C/[C@H]1O[C@@H](n2cnc3c(NC(=O)c4ccccc4)ncnc32)[C@H](O)[C@@H]1O)NCc1cccs1	-	-	.	-	-	.	.
SMILES	CSN deneddyl inh	Rpn11 inh	TPT1 inh	SENP1 FRET inh	HNF4A DNA FP	TPT1 inh confirm	RNase T1 inh
O=C(O)c1ccc(-c2ccc(/C=c3/sc4nc5ccccc5n4c3=O)o2)cc1Cl	106.7	.	49.3	-	57.0	119.6	121.9
Oc1ccccc1-c1nnc(-c2ccc(C(F)(F)F)cc2)o1	-	-	-	-	-	.	.
O=C(COC(=O)c1cncc(Br)c1)Nc1ccc(F)c(F)c1F	-	-	.	-	-	.	.
N#CC1=C(N)SC(N)=C(C#N)C1Cc1ccccc1	-	.	63.2	-	-	49.8	59.5
O=C(NCc1n[nH]c(=S)n1-c1ccccc1)c1ccc(S(=O)(=O)N2CCOCC2)cc1	-	-	-	-	-	.	.
O=C(N/N=C/c1ccc(N2CCOCC2)s1)c1ccc(NS(=O)(=O)c2cccs2)cc1	-	.	28.8	-	-	77.8	89.9
O=C(Nc1ccc(S(=O)(=O)Nc2nccs2)cc1)c1cnc(Cl)c(Cl)c1	-	-	33	-	-	31	48
COc1cccc(/C=C/C(=O)OCC(=O)Nc2ccc(Cl)cn2)c1	-	-	-	-	-	.	.
Nc1c(C(=O)N/N=C/c2ccccc2Cl)oc2nc(-c3ccccc3)cc(-c3ccco3)c12	-	.	71.5	-	-	91.6	95.5
CC(=O)NC(=S)c1c(N)n(Cc2ccccc2)c(=O)n(C)c1=O	.	.	38	.	.	32	43
COc1ccc(-c2c/c(=N\c3nc(-c4ccccc4)c(C)s3)c3ccccc3o2)cc1O	-	-	27	-	-	-	31
OC[C@@H](O)[C@@H](O[C@H]1O[C@H](CO)[C@@H](O)[C@H](O)[C@H]1O)[C@H](O)[C@@H](O)CO	-	-	-	-	-	.	.
O=C(c1ccc(-c2ccc([N+](=O)[O-])cc2)o1)N1CCCC(C(F)(F)F)C1 (centres undefined)	-	-	24.8	-	-	-	-
O=c1[nH]ncc2c3ccccc3n(Cc3ccc(F)cc3)c12	-	-	-	-	-	.	.
Cc1nn(C)c2ncc(C(=O)c3cc(F)ccc3O)cc12	-	-	-	-	-	.	.
COCCNC(=O)c1c(N)n(-c2ccccc2)c2nc3ccccc3nc12	-	-	-	-	-	.	.
COc1cc2c(cc1OC)[C@@H](NC(=O)CCc1ccccc1)[C@H](OCc1ccccc1)C2	-	-	.	-	-	.	.
CC(OC(=O)CN1C(=O)c2ccccc2C1=O)C(=O)NC1CCCCC1 (centres undefined)	-	-	-	-	-	.	.
O=C(c1ccc(-c2ccc([N+](=O)[O-])cc2)o1)N1CCCCCCC1	-	-	.	-	-	.	.
Cc1nnc(-c2cccc(Br)c2)c2cn(-c3cccc(Br)c3)nc12	-	.	47	-	-	79	84
CCN(CC)c1ccc2cc(C(=O)NCc3ccc(F)cc3)c(=N)oc2c1	-	.	78	-	-	109	109
O=C(Cn1cnc2c(nnn2Cc2ccc(F)cc2)c1=O)NCc1ccccc1	-	-	-	-	-	.	.
Cc1ccc(/C=C2\Sc3ccccc3C2=O)s1	-	-	44	-	-	58	70
N#Cc1cc(NC(=O)c2ccc(F)cc2)c(=O)n2c1[nH]c1ccccc12	.	.	28	.	.	30	38
Cc1cc(=O)oc2cc(NC(=O)c3cccc(S(C)(=O)=O)c3)ccc12	-	-	-	-	-	.	.

Screening data from PubChem.
